Experimental data taken from ChEMBL document CHEMBL4513216, “Probing the Open Global Health Chemical Diversity Library for Multistage-Active Starting Points for Next-Generation Antimalarials” (ACS Infect Dis, 2020).

assay: Toxicity liver stage against HepG2, at 10uM; assay type: cell-based; parameters: test concentration 10 uM, cell line HepG2-A16-CD81EGFP; settings: human, HepG2-A16-CD81EGFP cells; read-out: INHIBITION
Procedure, shortened: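 Uninfected HepG2-A16-CD81EGFP cells, 3 × 10^3 per well, 1536-well, plated on prespotted compound at 10 μM final, parasite-free screening media added to match infected plates; puromycin 10 μM positive, DMSO 0.5% negative; run in parallel with 48 h PbLuc assay at 37 °C, 5% CO2; viability by CellTiter-Glo luminescence, normalized to controls.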

Structure (SMILES)	cytotoxicity at 10 µM
CCOC(=O)Cn1c(=O)c(OCC)nc2cnccc21	4.25%
CCc1c(C)nc2n(c1=O)CC(C(=O)Nc1ccccc1C)CS2 (centres undefined)	-1.38%
COc1cc(N2C[C@H]3CN(CC(=O)N(C)C)C(=O)[C@H]3C2)ncn1	96.6%
CN(C)C[C@H]1C[C@@H]2CN(C(=O)c3ccco3)C[C@@H]2O1	-5.77%
COc1cc(N2CC3(CCN(S(=O)(=O)C4CC4)C3)C2)ncn1	7.34%
O=C(N1CCOCC1)N1C[C@@H]2OCCN(C(=O)c3ccco3)[C@@H]2C1	-135%
Cc1ccc(N2CCCc3sc(C(=O)NCc4ccncc4)nc32)nn1	14.6%
O=C(C[C@@H]1COC[C@H]2CN(C3CCOCC3)C[C@@H]12)Nc1cnccn1	12%
CCc1nc(NCc2ccccn2)c2c(n1)c(C)nn2C	8.92%
Cc1ccc(NC(=O)N2CCN(Cc3ccccn3)CC2)cc1Cl	-7.21%
Cc1nn(CCNc2ncnc3c2NC(=O)CN3)c(C)c1Cl	10.5%
Cc1nn(C)c(C)c1CN(C)C(=O)c1cc(C(F)(F)F)n(C)n1	-0.65%
COc1ccc([C@@H]2NC(=O)N[C@H]3OCCC[C@H]32)cc1	1.49%
CCn1nc(C)c2nnn(CC(=O)Nc3cccc(C)c3)c(=O)c21	10.1%
CCC(=O)N1CCC(c2nc(N3CCCCC3)ncc2S(C)(=O)=O)CC1	4.03%
Cc1cc(C)nc(N2CC[C@H](Oc3ccccc3F)[C@@H](O)CC2)n1	3.72%
Cc1nc[nH]c1CN(Cc1ccc(F)cc1)C1CC(C)(C)NC(C)(C)C1	0.92%
CC(=O)NCC(=O)NCC1(O)CCN(c2cnccn2)C1 (centres undefined)	7.89%
CN(C)C(=O)CN1CCCC(Cc2ccc(N3CCCC3)nn2)C1 (centres undefined)	3.77%
CN(C)Cc1ccnc(C2CN(CCCc3ccccc3)CCO2)n1 (centres undefined)	-6.36%
NC(=O)C1CN(C(=O)Cc2cccnc2)CCN(C2CCOCC2)C1 (centres undefined)	-9.58%
CNC(=O)C1CN(C(=O)COc2ccccc2)Cc2cn(C)nc21 (centres undefined)	-10.4%

Structure (SMILES)	cytotoxicity at 10 µM
Cc1cc2c(=O)n3c(nc2s1)CCN(C(=O)c1cnn(C)c1C)CC3	0.359%
Cc1nc(NC2CCCC2)cc(C2CCN2C(=O)c2cccnc2)n1 (centres undefined)	0.848%
O=C(CN1CCOCC1)Nc1cc(C(F)(F)F)ccc1-n1cccc1	8.32%
CCC(=O)N1CCC(NCc2cc(C(F)(F)F)ccc2Cl)C1 (centres undefined)	-4.04%
O=C1C(Sc2cnn[nH]2)CCCN1c1ccccc1F (centres undefined)	24.9%
CCN(Cc1cc(Br)ccc1F)C(=O)C(C)NC(N)=O (centres undefined)	11.6%
CC(=O)Nc1cccc(CN2CCN(C3=NCC(C)(C)S3)CC2)c1	0.955%
CC(CNC(=O)CCc1ccco1)N1CCc2sccc2C1 (centres undefined)	4.35%
NS(=O)(=O)c1cnn(CC(=O)Nc2c(Cl)cccc2Cl)c1	-7.2%
CCn1ccnc1CN1CCN(c2nccc(OC)n2)CC1C (centres undefined)	-17.9%
CC(C)NC(=O)NC(=O)C(C)N1CCN(C2CCN(C(C)C)CC2)CC1 (centres undefined)	-15.5%
CCc1nnc(NC(=O)N(CCOC)Cc2ccc(C)o2)s1	-18.8%
COC(=O)C(NC(=O)c1ccc(C)cc1C)c1cccnc1 (centres undefined)	-41.9%
CC1COC2(CCN(C(=O)c3ncoc3C(C)C)CC2)O1 (centres undefined)	1.15%
CN(C(=O)C1CC(=O)N(CCc2ccccc2)C1)c1nccs1 (centres undefined)	9.89%
COc1ccc2oc(C(C)NC(=O)NCC(C)(C)C(N)=O)c(C)c2c1 (centres undefined)	-9.51%
CCS(=O)(=O)N1CCCC(c2nc3ccccc3n2C(C)C)C1 (centres undefined)	-6.11%
CSc1ccc(S(=O)(=O)NC2CNC(=O)C2)cc1 (centres undefined)	-2.46%
COc1cccc(CNc2cc(CO)ccc2Cl)c1	-13.3%
CSc1ccc(NCC(=O)Nc2c(C)nn(C)c2C)cc1F	10.7%
CCC(NCc1cc[nH]n1)c1nc(C(F)(F)F)cs1 (centres undefined)	6.12%
Cc1noc(C2CCCN(CC(=O)N3CCc4ccccc4C3)C2)n1 (centres undefined)	-19.3%

Structure (SMILES)	cytotoxicity at 10 µM
O=C(Nc1cccc(OCC(F)F)n1)c1ccncc1F	-3.33%
Cc1cc(C)n(C2CN(CC(=O)NCc3ccccn3)C2)n1	-2.92%
CC(C)(C)c1ccc(S(=O)(=O)CCN2CCNC(=O)CC2)cc1	-5.41%
O=S(=O)(Cc1c(F)cccc1F)NCCOc1cccnc1	-39.7%
COc1ccc(C(C)N2CCC(OC)CC2)cc1Cl (centres undefined)	-53.2%
CC1CCCN(c2ccccc2OCC(=O)NC2CC2)C1 (centres undefined)	10.1%
CCN(Cc1noc(CC(C)C)n1)Cc1ccccc1C	-50.8%
Cc1nn(C)c(Cl)c1C1CCCN1c1ncnc2sccc12 (centres undefined)	20.8%
Cc1nc(COC[C@@]23CCC[C@@H]2CN(Cc2cnn(C)c2)C3)cs1	-101%
CCC1=NC2(CCC(C(=O)Nc3ccc(F)cc3)CC2)C(=O)N1C (centres undefined)	2.26%
CC(=O)N1C[C@H](NC(=O)c2cscn2)[C@@H]2OCCC[C@@H]21	2.88%
COCC1CN(C(=O)c2cccn2C)Cc2nccn2C1 (centres undefined)	6.92%
CN(C)c1nccc(-c2c[nH][nH]c2=O)n1	-1.25%
CNCC[C@H]1CC(C)(C)Oc2ccc(OC)cc21	0.942%
Cc1ncc(-c2ccnc(SCCN)n2)c(-c2ccco2)n1	-14.8%
Cc1cc(CN(C)C(=O)c2cc(COc3ccccc3)[nH]n2)n[nH]1	5.76%
Cc1cccc(C)c1OCC(C)Nc1nc(N)nc2c1CCNC2 (centres undefined)	5.75%
CNC(=O)c1cc2c(s1)CCN(C(=O)CCC1CCCN(C)C1)C2 (centres undefined)	-29.3%
CCOc1cccc(C2CC(=O)NCc3nc(N)sc32)c1 (centres undefined)	-9.23%
CC(C)CN1CC(c2nc(-c3cccc(F)c3)c[nH]2)CC1=O (centres undefined)	4.52%
Cc1ccc(CN(C)C(=O)c2cc(Cn3ccnc3C(C)C)[nH]n2)o1	0.073%
COc1cc(NCCCSc2nnc(C)s2)ncn1	20.6%

Structure (SMILES)	cytotoxicity at 10 µM
Cc1csc(CN2C[C@H](NC(=O)C3CCOCC3)[C@@H](C(C)C)C2)n1	6.99%
Cc1ccc(NC2(C(=O)N3CCn4cncc4C3)CCCCC2)cc1C	8.47%
CCOCCNC(=O)C1CCC(=O)N(CCc2ccc(Cl)cc2)C1 (centres undefined)	8.61%
CN(Cc1nc2ccccc2c(=O)[nH]1)C[C@@H]1CCCN2CCCC[C@H]12	-6.01%
NC1(C(=O)NCC2CCCN(Cc3ccccc3F)C2)CCCC1 (centres undefined)	-43.2%
Cn1cccc1C(=O)N1CC[C@@]2(O)CCN(S(C)(=O)=O)C[C@H]2C1	-10.7%
CC(C)c1nc(CNC(=O)c2ccc(C(C)N3CCCCC3)o2)cs1 (centres undefined)	-9.93%
CCCn1cnc(NC(=O)NCC2CCS(=O)(=O)C2)n1 (centres undefined)	10.3%
CN(C)c1nc(NCCc2ccnn2C)ncc1F	-9.83%
Cc1cc(C)c2c(NCCC3(O)CCCC3)ncnc2n1	-4.44%
CN1CCN(Cc2noc(CC3CCc4ccccc43)n2)CC1 (centres undefined)	-20.1%
CC(C)c1cc(N[C@@H](CO)C(N)=O)n2nccc2n1	-1.28%
CCc1ccccc1OCCN(C)C(=O)CCN1CCCO1	-43%
Cc1cccc(C(C(=O)N(C)CCc2cn[nH]c2)N(C)C)c1 (centres undefined)	-8.06%
CCNc1ncc(C(=O)N2CCOC(CCCc3ccccc3)C2)cn1 (centres undefined)	79.2%
O=C1NCC2(CCCN(C(=O)c3ccc4c(c3)OCCO4)CC2)O1 (centres undefined)	-9.35%
CN(C)C(C(=O)N1CCN(C(=O)c2ccc[nH]2)CC1)c1ccc(F)cc1 (centres undefined)	-5.19%
COc1ccccc1OC1(C(=O)O)CCN(c2cnccn2)CC1	-27.5%
CCn1nc(C)cc1C(=O)NCc1cccnc1N(C)C	-5.54%
Cc1cccnc1CC(C)NC1Cc2ccccc2C1 (centres undefined)	4.69%
Cn1cc(N)c(-c2nnc3n2CCCC3)n1	-6.83%
CCC(=O)N1CCCC1c1nccnc1Nc1ncccn1 (centres undefined)	3.58%

Structure (SMILES)	cytotoxicity at 10 µM
Cc1csc(N2CCN(CC(=O)Nc3c(C)n[nH]c3C)CC2C)n1 (centres undefined)	-14.4%
O=C1C(NCc2nnc3n2CCCC3)CCN1CC(F)(F)F (centres undefined)	-13.8%
COc1ccccc1CN(Cc1cccnc1)CC1CCCO1 (centres undefined)	1.03%
Cn1cc(CNC2CCc3c(ccc(=O)n3Cc3ccncc3)C2)cn1 (centres undefined)	-102%
Cc1c(Br)cccc1C(=O)NCC1CCCNC1 (centres undefined)	19.8%
c1ccc(NCc2cn3c(n2)CNCC3)nc1	9.28%
COCC1CC2(CCN(C(=O)c3cnc4ccccc4c3)CC2)CO1 (centres undefined)	-142%
CCc1ccc(CN2C[C@H](OC)[C@H]3COC[C@H]32)o1	5.22%
O=C(c1cocn1)N1C[C@H]2CCC[C@@]2(COc2ccccn2)C1	-0.798%
CCN1CCCC12CCN(Cc1cccnc1OC)CC2	13.4%
Cc1nc(CN2C[C@@H]3CN(C(=O)C4CC4)C[C@@H]3C2=O)cs1	4.19%
COc1cccc(CNC(Cc2cccs2)c2nc(C)c(C)s2)c1OC (centres undefined)	-12.9%
COc1ccc(S(=O)(=O)N2CCN(C)c3ncccc3C2)cc1	-110%
Cc1nc(CN2CCO[C@@H]3CN(Cc4ccccn4)CC[C@@H]3C2)cs1	7.02%
O=C(NC1CC1)[C@H]1C[C@H]2OCC[C@H]2N(Cc2cccnc2)C1	0.698%
Cc1ccc2c(c1)C(NC1CC1)CC21CCNCC1 (centres undefined)	-98%
O=C1COC2(CCN(c3cccc(F)c3)CC2)CN1Cc1ccccn1	-2.94%
Cn1cccc1C(=O)N1C[C@@H](OCc2ccncc2)[C@@H]2OCCC[C@@H]21	2.32%
COc1ccc(CN2CCCn3cnc(COCC4CC4)c3C2)cc1	11%
N#Cc1cccc(N2CCCC3(C2)CN(c2ncccn2)CCO3)n1 (centres undefined)	17.8%
Cc1cccc(S(=O)(=O)N2C[C@@H]3C[C@H](C(=O)N(C)C)[C@H](C2)O3)c1	-5.18%
